Screening results: PubChem BioAssay, several laboratories
In the library only some 1.4% were active in any assay of this set; here they are far more common.
Tn7 DDE FP: DD(E)-Tn7 binding inhibition, primary FP screen; P02675; FP displacement of FITC-Tn7 peptide from fibrin DD(E); 0% = median of compound wells per plate; inhibition, % at 8.3 µM; 370,000 tested, 0.13% active;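 active = inhibition above the mean of compounds falling within the control limits plus 3 SD of them, cut at about 14% in these data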;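 note: 0% = plate median of compound wells and 100% = 10 µM Aha-Tn7 peptide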
Target sequence (P02675 whole entry, looked up): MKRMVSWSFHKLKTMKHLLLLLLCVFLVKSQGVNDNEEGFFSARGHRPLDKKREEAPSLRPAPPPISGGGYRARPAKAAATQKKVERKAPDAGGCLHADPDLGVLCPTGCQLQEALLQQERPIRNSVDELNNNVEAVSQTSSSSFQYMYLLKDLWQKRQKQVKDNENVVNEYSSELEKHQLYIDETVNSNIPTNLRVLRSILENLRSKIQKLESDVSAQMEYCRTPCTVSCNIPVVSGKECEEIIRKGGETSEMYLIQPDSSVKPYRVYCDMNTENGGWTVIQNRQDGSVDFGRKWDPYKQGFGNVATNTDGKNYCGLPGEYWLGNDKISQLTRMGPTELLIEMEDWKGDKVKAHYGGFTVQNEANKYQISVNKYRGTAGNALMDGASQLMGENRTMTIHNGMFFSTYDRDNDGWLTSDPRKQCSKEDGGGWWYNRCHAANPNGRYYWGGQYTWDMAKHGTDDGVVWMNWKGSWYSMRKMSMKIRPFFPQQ
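Test system – human fibrin DD(E) · Times – 10 min preincubation, 3 h with tracer, room temperature · Detection – fluorescence polarization of the labelled Tn7 tracer · Measure – percent inhibition normalized to high-control wells · Benchmarks – high control wells with 10 µM unlabelled Aha-Tn7 peptide (full inhibition) · Repeats – singlicate testing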
CAL PDZ FP-1: blocks peptide binding to the human CAL PDZ domain. Q9HD26. purified CAL PDZ, TMR-peptide fluorescence polarization, 1 h. inhibition, % at 24.9 µM. 300,000 tested, 0.92% active;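 active = mean inhibition of at least 30% with at least half of replicates also reaching 30%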;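 note: 0% = DMSO neutral control and 100% = excess unlabeled competitor peptide PRC23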
DDE Tn6 FP inh: DD(E)-Tn6 binding inhibition, primary FP screen; inhibition, % at 8.3 µM; 370,000 tested, 0.21% active; Fibrin DD(E) TRITC-Tn6 fluorescence polarization displacement; P02675;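 active = inhibition above a per-campaign cutoff: mean of compounds within control limits plus 3 SD, cut at about 15% in these data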;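 note: 0% = median of all compound wells on the plate and 100% = blocking peptide control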
Arr AP2 block: human beta-arrestin and AP2 interaction inhibition. FITC-arrestin peptide / GST-AP2 beads, flow cytometry; AP2 beta2 appendage carries R879A mutation. inhibition, % at 10 µM. 340,000 tested, 0.31% active. AID 504490;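 active = inhibition above a set limit, near 3 SD of compounds lacking own fluorescence, cut at about 54% in these data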;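 note: plate controls were DMSO wells for no effect and 5 µM unlabelled arrestin peptide for full effect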
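Assay system: GST-AP2 R879A bound to glutathione beads, E. coli-expressed; Medium: PBS with 0.05% Tween 20 and 0.1% BSA; Also added: fluorescein-tagged arrestin peptide at 50 nM final; Timing: 12 min plus 1 h, RT; Measured by: flow cytometry, FL1 (488/535 nm); Evaluation: percent drop in bead-associated FITC signal.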
CAL PDZ FP-2: blocks peptide binding to human CAL PDZ domain | inhibition, % at 20 µM | 330,000 tested, 0.02% active | Q9HD26 | purified CAL PDZ, TMR-peptide fluorescence polarization, 1 h;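 active = highest replicate inhibition of at least 40%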;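 note: plate controls were DMSO neutral control wells for no effect and unlabeled competitor peptide control wells for full effect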
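Material – purified CerCALP PDZ construct · Detection – FP readout, S and P plane fluorescence · Measure – percent inhibition from loss of millipolarization · Controls – unlabelled peptide for full inhibition, DMSO wells as neutral · Probe or stimulus – TMR-labelled reporter peptide T*-PRC34 bound in PDZ groove · Times – 1 h at RT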
Tn6 DDE ctr: counter-screen hit for Tn6 peptide-fibrin DD(E) binding disruption; shares compounds with DDE Tn6 FP inh; TRITC-Tn6 fluorescence polarization displacement; 0% = median of compound wells, not DMSO; inhibition, % at 8.3 µM; 680 tested, 2% active; AID 720621;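 active = inhibition above the mean of test compounds lying between the control limits plus 3 SD of those, cut at about 14% in these data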;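 note: 0% = median of compound wells and 100% = wells with Aha-Tn7 blocking peptide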
DDE Tn6 confirm: DD(E)-Tn6 binding inhibition, FP confirmation. 680 tested, 10% active. AID 720631. shares compounds with DDE Tn6 FP inh. FP displacement of TRITC-Tn6 peptide from DD(E); 0% = per-plate median of test wells. inhibition, % at 8.3 µM;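 active = inhibition above the mean of compounds lying within the control limits plus 3 SD, cut at about 16% in these data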;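 note: 100% = high control wells holding a competing inhibitor peptide at 10 µM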
The depositor's hits bear a star.

What do the screens show for `Fc1cccc2sc(N3CCOCC3)nc12`?
Tn7 DDE FP: 4; CAL PDZ FP-1: -1; DDE Tn6 FP inh: 6; Arr AP2 block: -7; CAL PDZ FP-2: -3

How did NS(=O)(=O)c1ccc(NS(=O)(=O)c2ccc(NC(=O)c3ccc(-c4ccccc4)cc3)cc2)cc1 do in these assays?
Tn7 DDE FP: 5; CAL PDZ FP-1: -3; DDE Tn6 FP inh: 32*; Arr AP2 block: 5; CAL PDZ FP-2: 0; Tn6 DDE ctr: 0; DDE Tn6 confirm: 17*

What do the screens show for `CCOc1ccc2noc3c2c1C(=O)c1ccccc1-3`?
Tn7 DDE FP: -9; CAL PDZ FP-1: 1; DDE Tn6 FP inh: 41*; Arr AP2 block: 12; CAL PDZ FP-2: 0; Tn6 DDE ctr: 53*; DDE Tn6 confirm: 10

What do the screens show for `COc1ccc(/C=N/Nc2ccc(C(=O)O)cc2)c(OC)c1OC`?
Tn7 DDE FP: 3; CAL PDZ FP-1: 3; DDE Tn6 FP inh: 0; Arr AP2 block: 2; CAL PDZ FP-2: 0

What do the screens show for `Cc1ccc(NS(=O)(=O)c2ccc(Cl)c(C(=O)Nc3ccccc3-c3nc4ccccc4[nH]3)c2)cc1C`?
Tn7 DDE FP: -5; CAL PDZ FP-1: -3; DDE Tn6 FP inh: 16*; Arr AP2 block: 29; CAL PDZ FP-2: -2; Tn6 DDE ctr: 8; DDE Tn6 confirm: 3

What do the screens show for `O=C(c1ccc(-c2ccc(Cl)cc2)o1)N1CCN(S(=O)(=O)c2cccs2)CC1`?
Tn7 DDE FP: 5; DDE Tn6 FP inh: -2; Arr AP2 block: 2; CAL PDZ FP-2: 0

How did C/C(CC(=O)NCc1ccc(Cl)cc1)=N\NC(=O)c1ccccc1F do in these assays?
Tn7 DDE FP: 7; CAL PDZ FP-1: 1; DDE Tn6 FP inh: 16*; Arr AP2 block: 1; CAL PDZ FP-2: -1; Tn6 DDE ctr: -4; DDE Tn6 confirm: -14

Results for C[C@@H]1ON(C)[C@H]2C[C@H]3c4[nH]c5c(-c6ccc7c(c6)OCO7)cccc5c4CCN3C(=O)[C@@H]12 ?
Tn7 DDE FP: -4; DDE Tn6 FP inh: -2

How did CCC(=O)OC1(C)C(=O)C=C2C=C(CCCC(=O)OC)OC=C2C1=O (stereo not given) do in these assays?
Tn7 DDE FP: 2; CAL PDZ FP-1: 5; DDE Tn6 FP inh: 7; Arr AP2 block: 1; CAL PDZ FP-2: 0

What do the screens show for `Cc1cc2ccccc2n1CCNC(=O)c1ccc(Br)o1`?
Tn7 DDE FP: -4; CAL PDZ FP-1: -5; DDE Tn6 FP inh: 17*; Arr AP2 block: 7; CAL PDZ FP-2: 1; Tn6 DDE ctr: -3; DDE Tn6 confirm: 12

What do the screens show for `CC(C)C(=O)OC/C(O)=C(\C#N)c1nc2ccccc2[nH]1`?
Tn7 DDE FP: 0; CAL PDZ FP-1: -2; DDE Tn6 FP inh: -3; Arr AP2 block: -12; CAL PDZ FP-2: 0

Results for NC(=O)CC(NC(=O)Cc1cccc2ccccc12)c1ccc(NCc2ccccc2)c([N+](=O)[O-])c1 (stereo not given) ?
Tn7 DDE FP: 0; CAL PDZ FP-1: -6; DDE Tn6 FP inh: -1; Arr AP2 block: 1; CAL PDZ FP-2: 1

What do the screens show for `O=C(CN(Cc1ccccc1Cl)C(=O)Cn1nnc(-c2cccs2)n1)NCC1CCCO1` (stereo not given)?
CAL PDZ FP-1: -1; Arr AP2 block: 11; CAL PDZ FP-2: -2

Results for COC(=O)N/N=C\c1cc2c(cc1Br)OCO2 ?
Tn7 DDE FP: 1; CAL PDZ FP-1: 4; DDE Tn6 FP inh: 17*; Arr AP2 block: -19; CAL PDZ FP-2: -1; Tn6 DDE ctr: 4; DDE Tn6 confirm: -8

How did CCN1/C(=C/c2cccc[n+]2C)Sc2ccc(OC)cc21 do in these assays?
Tn7 DDE FP: -7; CAL PDZ FP-1: -1; DDE Tn6 FP inh: 7; Arr AP2 block: -21; CAL PDZ FP-2: 1

What do the screens show for `O=C(Oc1ccc(N(Cc2cccs2)C2=NS(=O)(=O)c3ccccc32)cc1)c1ccc(Cl)cc1`?
Tn7 DDE FP: 7; CAL PDZ FP-1: -2; DDE Tn6 FP inh: 17*; Arr AP2 block: 9; CAL PDZ FP-2: -1; Tn6 DDE ctr: 9; DDE Tn6 confirm: 3

What do the screens show for `Cc1cccc(C(=O)NNC(=O)CN2C(=O)c3ccccc3C2=O)c1`?
Tn7 DDE FP: -5; CAL PDZ FP-1: -1; DDE Tn6 FP inh: 17*; Arr AP2 block: -5; CAL PDZ FP-2: -2; Tn6 DDE ctr: -2; DDE Tn6 confirm: -6

What do the screens show for `CN(Cc1ccccc1)C(=O)OCc1cn(Cc2ccc(F)cc2F)nn1`?
Tn7 DDE FP: 2; DDE Tn6 FP inh: 17*; Tn6 DDE ctr: 6; DDE Tn6 confirm: 5

How did CC(=O)Nc1ccc(/C=C/c2ccc3cccc([N+](=O)[O-])c3n2)cc1 do in these assays?
Tn7 DDE FP: 8; CAL PDZ FP-1: -6; DDE Tn6 FP inh: 18*; Arr AP2 block: -13; CAL PDZ FP-2: -2; Tn6 DDE ctr: 6; DDE Tn6 confirm: 7

How did COCCNC(=O)Cn1c(=O)n(Cc2ccc(C(=O)NCCc3ccc(OC)c(OC)c3)cc2)c(=O)c2ccccc21 do in these assays?
Tn7 DDE FP: 3; CAL PDZ FP-1: -4; DDE Tn6 FP inh: 17*; Arr AP2 block: 4; CAL PDZ FP-2: 0; Tn6 DDE ctr: -2; DDE Tn6 confirm: -5

What do the screens show for `O=C(NC1CCCC1)N1CCC(c2nc3ccc(Cl)cc3[nH]2)CC1`?
Tn7 DDE FP: 1; DDE Tn6 FP inh: 3

Results for CCOc1ccccc1CNc1ccc(O)cc1 ?
Tn7 DDE FP: 4; CAL PDZ FP-1: -3; DDE Tn6 FP inh: 3; Arr AP2 block: 36; CAL PDZ FP-2: -1

How did Cc1cccc(NC(=S)N2CCN(S(C)(=O)=O)CC2)c1 do in these assays?
Tn7 DDE FP: 3; CAL PDZ FP-1: -2; DDE Tn6 FP inh: 2; Arr AP2 block: -14; CAL PDZ FP-2: -2

What do the screens show for `COC(=O)[C@]12C[C@H](CC(=O)N3CCCCC3)C(=O)N(CCc3ccc(OC)c(OC)c3)C1=C[C@H](C(C)C)O[C@@H]2C1CC1`?
Tn7 DDE FP: 4; DDE Tn6 FP inh: 4

Results for CCN(CC)c1ccc2cc(C(N)=O)c(=O)oc2c1 ?
Tn7 DDE FP: -8; CAL PDZ FP-1: -2; DDE Tn6 FP inh: 20*; Arr AP2 block: 11; CAL PDZ FP-2: 0; Tn6 DDE ctr: 1; DDE Tn6 confirm: 0

How did COC(=O)c1cccc2c([N+](=O)[O-])c(NC(C)=O)cc(C(=O)OC)c12 do in these assays?
Tn7 DDE FP: 0; DDE Tn6 FP inh: -4

How did CNc1nc(Cl)c(SC)c(NCc2cccc(OC)c2)n1 do in these assays?
Tn7 DDE FP: -4; CAL PDZ FP-1: -2; DDE Tn6 FP inh: 17*; Arr AP2 block: 1; CAL PDZ FP-2: 0; Tn6 DDE ctr: 4; DDE Tn6 confirm: 4
